High-throughput results from PubChem BioAssay.
PP5 primary: inhibitors of human protein phosphatase 5 (PP5); P53041; purified PP5c, OMFP substrate fluorescence; inhibition, % at 6.7 µM; actives 0.18% (n = 320,000);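 active = inhibition above the campaign's mean inhibition across all tested compounds plus 3 SD, cut at about 9.5% in these data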
LMPTP block: blocks human LMPTP phosphatase; inhibition, % at 20 µM; actives 0.22% (n = 360,000); P24666; recombinant LMPTP-A, OMFP fluorogenic substrate, fluorescence intensity; AID 651560;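 active = compounds that cut the enzyme signal by at least half of the control window in the single-dose screen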
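Test system: LMPTP-A, protein tyrosine phosphatase of low molecular weight; Input: 0.625 nM enzyme; Incubation: 50 min dark incubation at room temperature; Signal: endpoint fluorescence intensity from OMFP dephosphorylation; Read-out basis: % inhibition versus control wells.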
STEP block: blocks human striatal-enriched tyrosine phosphatase | P54829 | recombinant STEP, OMFP fluorogenic substrate, fluorescence | inhibition, % at 20 µM | actives 0.25% (n = 360,000);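 active = inhibition at 20 µM, scaled per plate between control wells, above about 37%, limit read from the data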
Target sequence (P54829 whole entry, looked up): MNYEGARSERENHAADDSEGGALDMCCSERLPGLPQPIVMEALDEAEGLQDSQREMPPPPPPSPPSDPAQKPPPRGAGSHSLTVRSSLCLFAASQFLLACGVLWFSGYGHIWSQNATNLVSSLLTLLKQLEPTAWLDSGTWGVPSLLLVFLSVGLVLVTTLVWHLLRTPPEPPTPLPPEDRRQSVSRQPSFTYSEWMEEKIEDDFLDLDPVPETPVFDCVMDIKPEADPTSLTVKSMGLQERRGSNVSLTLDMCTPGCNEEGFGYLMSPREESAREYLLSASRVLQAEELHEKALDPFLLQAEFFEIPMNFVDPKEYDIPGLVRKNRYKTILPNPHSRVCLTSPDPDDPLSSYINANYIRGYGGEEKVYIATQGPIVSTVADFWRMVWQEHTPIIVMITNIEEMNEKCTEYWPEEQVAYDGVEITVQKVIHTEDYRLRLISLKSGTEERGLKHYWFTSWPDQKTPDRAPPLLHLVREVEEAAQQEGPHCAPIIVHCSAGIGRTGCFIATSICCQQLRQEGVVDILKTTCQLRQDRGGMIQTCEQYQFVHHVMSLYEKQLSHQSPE
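medium = Bis-Tris buffer pH 6.0, 2.5 mM DTT, 0.005% Tween 20 | test system = STEP (striatal-enriched tyrosine phosphatase) enzyme, cell-free | measure = normalized % inhibition | compound dosing = 20 µM, 1% DMSO | also added = 25 µM OMFP | schedule = reaction 20 min, ambient temperature | measured by = fluorescence read at 480 nm ex / 540 nm em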
Scp1 inh: inhibitors of human Scp-1 phosphatase. inhibition, % at 20 µM. Q9GZU7. actives 0.88% (n = 340,000). Recombinant Scp1, phosphopeptide, malachite green phosphate absorbance;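 active = inhibition above about 50% at 20 µM, limit read from the data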
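Assay system: SCP-1 catalytic fragment, aa 76-261 | Buffer or medium: Tris acetate buffer pH 5.5 with MgCl2 and Tween-20 | Compound: One concentration, 20 µM, with 1.0% DMSO | Also added: Phospho 17-mer peptide substrate | Signal: Absorbance at 630 nm | Incubation: 45 min enzyme reaction at room temperature | Measure: % inhibition of SCP-1 phosphate liberation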
PP1 counter: blocks human PP1-alpha phosphatase, a PP5 counter-screen | purified PP1alpha, OMFP fluorescence | inhibition, % at 6.7 µM | actives 0.9% (n = 320,000);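 active = inhibition above the mean inhibition of all tested compounds plus 3 SD, computed separately for each screening campaign, cut at about 15% in these data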
PP1 inh confirm: confirmation of human PP1 phosphatase inhibitors | shares compounds with PP1 counter | purified PP1alpha, OMFP substrate fluorescence | inhibition, % at 6.7 µM | actives 52% (n = 1,900) | AID 2358;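 active = mean PP1 inhibition above a set limit taken from the earlier primary screen, cut at about 15% in these data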
PP5 inh counter: PP5 phosphatase inhibition, counter-screen for PP1 inhibitors. shares compounds with PP1 counter. purified PP5c, OMFP fluorescence. inhibition, % at 6.7 µM. actives 4% (n = 1,900). AID 2360;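 active = mean PP5 inhibition over triplicate wells above about 9.5% taken from the earlier PP1 screen, limit read from the data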
Numbers stand for hits. Sampled rows, rich in hits. Any-hit rate of the full collection: about 1.9%.

Screening Cc1nnc(SCC2=C(C(=O)O)N3C(=O)C(NC(=O)COc4ccc(F)cc4)C3SC2)s1 (stereo not drawn) returned PP5 primary inactive, LMPTP block inactive, STEP block inactive, Scp1 inh inactive and PP1 counter inactive.
Screening Cc1nnc(SCC2=C(C(=O)O)N3C(=O)C(NC(=O)Cn4nc(C(F)F)c(Cl)c4C)C3SC2)s1 (stereo not drawn) returned PP5 primary inactive, LMPTP block inactive, STEP block inactive, Scp1 inh inactive and PP1 counter inactive.
Cc1cccc(/C=N/NC(=O)c2ccc(NC(=O)c3ccc(F)cc3)cc2)n1 was read as PP5 primary inactive, LMPTP block inactive, STEP block inactive, Scp1 inh inactive and PP1 counter inactive.
CCCCC(=O)NC(c1ccc(C(C)C)cc1)c1ccc2cccnc2c1O (stereo not drawn) was read as PP5 primary inactive, LMPTP block inactive, STEP block inactive, Scp1 inh inactive, PP1 counter 23, PP1 inh confirm 21 and PP5 inh counter inactive.
`Cc1ccc(Cn2cc(S(=O)(=O)c3ccc(C(C)C)cc3)c(=O)c3cc4c(cc32)OCO4)cc1` gave PP5 primary inactive, LMPTP block inactive, STEP block inactive, Scp1 inh inactive, PP1 counter 18.3, PP1 inh confirm 17.9 and PP5 inh counter inactive.
Screening CCCCC(=O)NC(c1cccc([N+](=O)[O-])c1)c1ccc2cccnc2c1O (stereo not drawn) returned LMPTP block inactive, STEP block inactive and Scp1 inh inactive.
CCCn1c(=O)c(C(=O)NNS(=O)(=O)c2ccc(C)cc2)c(O)c2ccccc21 was read as PP5 primary inactive, LMPTP block inactive, STEP block inactive, Scp1 inh inactive and PP1 counter inactive.
`CCOC(=O)N1CCN(S(=O)(=O)c2ccc(C(=O)NNc3nc4cc(C)cc(C)c4s3)cc2)CC1` gave PP5 primary inactive, LMPTP block inactive, STEP block inactive, Scp1 inh inactive, PP1 counter 19.4, PP1 inh confirm 26.4 and PP5 inh counter inactive.
Screening COc1cnc(-c2ccccn2)nc1Oc1ccc(Cl)c2ccccc12 returned PP5 primary inactive, LMPTP block inactive, STEP block inactive, Scp1 inh inactive, PP1 counter 50.4, PP1 inh confirm 42.9 and PP5 inh counter inactive.
For Cc1ccccc1OCC(=O)Nc1nc(-c2ccncc2)cs1 the results were PP5 primary inactive, LMPTP block inactive, STEP block inactive, Scp1 inh inactive and PP1 counter inactive.
CSCCC(NC(=O)COc1ccccc1)C(=O)OCC(=O)c1ccccc1 (stereo not drawn) was read as PP5 primary inactive, LMPTP block inactive, STEP block inactive, Scp1 inh inactive, PP1 counter 60, PP1 inh confirm inactive and PP5 inh counter inactive.
`N#CC1=C2SC=C(c3ccc(Br)cc3)N2CCCC1=O` gave PP5 primary inactive, LMPTP block inactive, STEP block inactive, Scp1 inh inactive and PP1 counter inactive.
For Cc1ccc(S(=O)(=O)NCCC(=O)Nc2cc(F)ccc2C)cc1C the results were PP5 primary inactive, LMPTP block inactive, STEP block inactive, Scp1 inh inactive and PP1 counter inactive.
For CCN(CC)CCN(C(=O)c1ccc2c(c1)CCCC2)c1nc2cc(OC)c(OC)cc2s1 the results were PP5 primary 17, LMPTP block inactive, STEP block inactive, Scp1 inh inactive, PP1 counter 24, PP1 inh confirm inactive and PP5 inh counter inactive.
Screening CC(C)[C@H](NC(=O)c1ccccc1Cl)C(=O)OCC(=O)NC(=O)NCc1ccco1 returned LMPTP block inactive, STEP block inactive and Scp1 inh inactive.
`O=C(CSc1nc2ccc(NC(=O)CSc3nnnn3Cc3ccccc3)cc2s1)Nc1ccccc1` gave PP5 primary inactive, LMPTP block inactive, STEP block inactive, Scp1 inh inactive, PP1 counter 22, PP1 inh confirm inactive and PP5 inh counter inactive.
